Assays:
[1] = test system: Hepatitis C virus isolate HC-J4; assay: Inhibition of RNA-dependent RNA polymerase activity of HCV genotype 1b HC-J4 recombinant N-terminal histidine tagged C-terminal 21 aminoacids truncated NS5B polymerase at 50 uM after 1 hr by standard primer dependent elongation assay
Method in brief: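 Recombinant NS5BCΔ21 genotype 1b in a primer-dependent elongation assay. […] IC50 is the concentration halving enzyme activity in vitro; mean ± SD of two independent experiments in duplicate.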

[2] = Inhibition of RNA-dependent RNA polymerase activity of HCV genotype 1b HC-J4 recombinant N-terminal histidine tagged C-terminal 21 aminoacids truncated NS5B polymerase after 1 hr by standard primer dependent elongation assay; set-up: species or system Hepatitis C virus isolate HC-J4
Method in brief: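 Recombinant NS5BCΔ21 genotype 1b in a primer-dependent elongation assay. IC50 is the concentration halving enzyme activity in vitro; mean ± SD of two independent experiments in duplicate.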

[3] = test system: Hepatitis C virus; assay: Antiviral activity against HCV genotype 1b I389luc-ubi-neo/NS3-3'/5.1 replicon infected in human Huh5-2 cells assessed as inhibition of virus replication by luciferase assay; format: functional, cell-based, Hepacivirus hominis; conditions: Huh-5-2
[4] = Cytostatic activity against human Huh5-2 cells carrying HCV genotype 1b I389luc-ubi-neo/NS3-3'/5.1 replicon assessed as reduction in metabolic activity after 72 hrs by MTS assay; format: ADME, cell-based, Huh-5-2; conditions: for CC50: huh-5-2, 72 h
Method in brief: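 Replicon-bearing Huh-5-2 cells run in parallel with the antiviral read-out; CC50 is the concentration halving MTS bioreduction to formazan, taken as the antimetabolic effect on host cells; mean ± SD from at least three dose–response curves.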

[5] = Cytotoxicity against human Huh5-2 cells carrying HCV genotype 1b I389luc-ubi-neo/NS3-3'/5.1 replicon assessed as cell morphological changes after 72 hrs by microscopic analysis; format: cell-based; conditions: huh-5-2, 72 h
Method in brief: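 Huh-5-2 replicon cells examined by microscopy for changes in cell morphology after 72 h of compound treatment.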

[6] = Selectivity index, ratio of CC50 for human Huh5-2 cells to EC50 for HCV genotype 1b I389luc-ubi-neo/NS3-3'/5.1 replicon infected in human Huh5-2 cells; set-up: species or system Huh-5-2
[7] = Induction of steatosis in human Huh-9-13 cells assessed as intracellular accumulation of […] lipids at 100 uM by Nile Red staining; format: cell-based

SMILES	inhibition [1] [%]	IC50 [2] [µM]	EC50 [3] [µM]	EC90 [3] [µM]	CC50 [4] [µM]	Activity [5]	Ratio CC50/EC50 [6]	CC50 at 72 h [4] [µM]	Activity [7]
CN1c2c(C(=O)Nc3ccc(NS(C)(=O)=O)cc3)nn(-c3cccc(Br)c3)c2-c2ccccc2S1(=O)=O	> 50	7.7	8.3	26	> 166	Toxic	>20		
CN1c2c(C(=O)Nc3ccc(NS(C)(=O)=O)cc3)nn(-c3ccc(C(F)(F)F)cc3)c2-c2ccccc2S1(=O)=O	> 50	36.3	7.3	31.2	> 169	Toxic	>23		
Cc1cccc(-n2nc(C(=O)Nc3ccc(NS(C)(=O)=O)cc3)c3c2-c2ccccc2S(=O)(=O)N3C)c1	> 50	21.2	5.1	11.8	> 233	Toxic	>46		
CN1c2c(C(=O)Nc3ccccc3)nn(-c3cccc(F)c3)c2-c2ccccc2S1(=O)=O	< 50	> 50	4.5		56	Toxic	12		
CN1c2c(C(=O)Nc3ccc(NS(C)(=O)=O)cc3)nn(-c3ccccc3Cl)c2-c2ccccc2S1(=O)=O	> 50	17.8	7.4	20.8	> 224	Toxic	>30		
CN1c2c(C(=O)Nc3ccc(NS(C)(=O)=O)cc3)nn(-c3ccccc3Br)c2-c2ccccc2S1(=O)=O	> 50	26.5	12		107	Toxic	8.9		
CN1c2c(C(=O)Nc3ccc(OCC(N)=O)cc3)nn(-c3cccc(F)c3)c2-c2ccccc2S1(=O)=O	< 50	> 50	15	34	> 192	Toxic	>13		
CN1c2c(C(=O)Nc3ccc(NS(C)(=O)=O)cc3)nn(-c3ccc(Cl)c(Cl)c3)c2-c2ccccc2S1(=O)=O	> 50	2.7	9.7		> 168	Toxic	>17		
CN1c2c(C(=O)Nc3ccc(NS(C)(=O)=O)cc3)nn(-c3ccc(F)c(F)c3)c2-c2ccccc2S1(=O)=O	> 50	25.4	13.9		138	Toxic	9.9		
Cc1ccc(-n2nc(C(=O)Nc3ccc(NS(C)(=O)=O)cc3)c3c2-c2ccccc2S(=O)(=O)N3C)cc1Cl	> 50	8	7	37	> 175	Toxic	>25		
CN1c2c(C(=O)Nc3ccc(NS(C)(=O)=O)cc3)nn(-c3cccc(C(F)(F)F)c3)c2-c2ccccc2S1(=O)=O	> 50	23.7	7.7	33.2	> 211	Toxic	>28		
CN1c2c(C(=O)Nc3ccc(NS(C)(=O)=O)cc3)nn(-c3cccc(F)c3)c2-c2ccccc2S1(=O)=O								> 370	
COc1cccc(-n2nc(C(=O)Nc3ccc(NS(C)(=O)=O)cc3)c3c2-c2ccccc2S(=O)(=O)N3C)c1	< 50	> 50	11		> 181	Toxic	>16		
Cc1ccc(-n2nc(C(=O)Nc3ccc(NS(C)(=O)=O)cc3)c3c2-c2ccccc2S(=O)(=O)N3C)cc1C	< 50	> 50	6.2	20	> 181	Toxic	>29		
CN1c2c(C(=O)Nc3ccc(NS(C)(=O)=O)cc3)nn(-c3ccc(Cl)c(C(F)(F)F)c3)c2-c2ccccc2S1(=O)=O	< 50	> 50	6.4		> 160	Toxic	>25		
CN1c2c(C(=O)Nc3ccc(NS(C)(=O)=O)cc3)nn(C3CCCCC3)c2-c2ccccc2S1(=O)=O	> 50	43	4.5	11	44	Toxic	9.7		
CN1c2c(C(=O)Nc3ccc(NS(C)(=O)=O)cc3)nn(-c3ccc(Cl)cc3)c2-c2ccccc2S1(=O)=O	> 50	7.9	8.1	23.3	> 224	Non-toxic	>28		Toxic
Cc1ccc(-n2nc(C(=O)Nc3ccc(NS(C)(=O)=O)cc3)c3c2-c2ccccc2S(=O)(=O)N3C)cc1	> 50	14.7	4.8	19.6	> 186	Non-toxic	39		
CN1c2c(C(=O)Nc3ccc(NS(C)(=O)=O)cc3)nn(-c3ccc(Br)cc3)c2-c2ccccc2S1(=O)=O	> 50	12.1	7.4	21	> 166	Toxic	>22		
CN1c2c(C(=O)Nc3ccc(NS(C)(=O)=O)cc3)nn(-c3ccccc3C(F)(F)F)c2-c2ccccc2S1(=O)=O	< 50	> 50	25		> 169	Toxic	>7		
CN1c2c(NC(=O)c3ccc(NS(C)(=O)=O)cc3)nn(-c3cccc(F)c3)c2-c2ccccc2S1(=O)=O	< 50	> 50	80.8		160	Toxic	2.3		
CN1c2c(C(=O)Nc3ccc(NS(C)(=O)=O)cc3)n[nH]c2-c2ccccc2S1(=O)=O	< 50	> 50	88.2	65.2	155	Toxic	2.5		
Cc1ccccc1-n1nc(C(=O)Nc2ccc(NS(C)(=O)=O)cc2)c2c1-c1ccccc1S(=O)(=O)N2C	> 50	30.8	14.3		> 233	Toxic	>16		
COc1ccc(-n2nc(C(=O)Nc3ccc(NS(C)(=O)=O)cc3)c3c2-c2ccccc2S(=O)(=O)N3C)cc1	< 50	> 50	8.1	25	> 226	Non-toxic	>28		

— ChEMBL document CHEMBL3232903, “New pyrazolobenzothiazine derivatives as hepatitis C virus NS5B polymerase palm site I inhibitors” (J Med Chem, 2014)
